Measurements: ChEMBL document CHEMBL1165861, “Synthesis and biological evaluation of some pyrazolylpyrazolines as anti-inflammatory-antimicrobial agents” (2010)
Values after ≈ are worked out from the molar mass of the structure shown.

Experiments:
[1] = tested on: Rattus norvegicus; assay: Antiinflammatory activity in Wistar albino rat assessed as inhibition of carrageenan-induced paw edema at 50 mg/kg, po administered 30 mins before carrageenan challenge measured after 30 mins relative to control; type: functional
How it was run: (§1)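 Male Wistar albino rats (200–250 g) in groups of six, food withdrawn 12 h before and during the test. Compounds were dosed orally at 50 mg/kg; controls received tween 80 (95:5). After 30 min, 0.1 mL of 1% w/v carrageenan in saline was injected subplantar into the left hind paw. Plethysmometer volumes were taken initially and at 30–120 min. AI% is relative to control, mean ± SEM, ANOVA.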

[2] = tested on: Rattus norvegicus; assay: Antiinflammatory activity in Wistar albino rat assessed as inhibition of carrageenan-induced paw edema at 50 mg/kg, po administered 30 mins before carrageenan challenge measured after 60 mins relative to control; type: functional; how it was run: as §1
[3] = tested on: Rattus norvegicus; assay: Antiinflammatory activity in Wistar albino rat assessed as inhibition of carrageenan-induced paw edema at 50 mg/kg, po administered 30 mins before carrageenan challenge measured after 90 mins relative to control; type: functional; how it was run: as §1
[4] = tested on: Rattus norvegicus; assay: Antiinflammatory activity in Wistar albino rat assessed as inhibition of carrageenan-induced paw edema at 50 mg/kg, po administered 30 mins before carrageenan challenge measured after 120 mins relative to control; type: functional; how it was run: as §1
[5] = tested on: Staphylococcus aureus; assay: Antimicrobial activity against Staphylococcus aureus MTCC 3160 at 4 mg/ml after 24 hrs by agar diffusion method; type: functional; settings: MTCC 3160, 24 h, read-out: DIZ
How it was run: (§2)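 Agar well diffusion: seeded agar plates swabbed with inoculum and left 15 min for adsorption, then 8 mm wells bored and loaded. Incubation 37 °C for 24 h. Inhibition zone diameter measured in mm with a zone reader. DMSO medium served as negative control and ciprofloxacin as positive control. Triplicates.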

[6] = tested on: Bacillus subtilis; assay: Antimicrobial activity against Bacillus subtilis MTCC 121 at 4 mg/ml after 24 hrs by agar diffusion method; type: functional; settings: MTCC 121, 24 h, read-out: DIZ; how it was run: as §2
[7] = tested on: Pseudomonas aeruginosa; assay: Antimicrobial activity against Pseudomonas aeruginosa MTCC 741 at 4 mg/ml after 24 hrs by agar diffusion method; type: functional; settings: MTCC 741, 24 h, read-out: DIZ; how it was run: as §2
[8] = tested on: Escherichia coli; assay: Antimicrobial activity against Escherichia coli MTCC 51 at 4 mg/ml after 24 hrs by agar diffusion method; type: functional; settings: MTCC 51, 24 h, read-out: DIZ; how it was run: as §2
[9] = tested on: Staphylococcus aureus; assay: Antimicrobial activity against Staphylococcus aureus MTCC 3160 after 24 hrs by broth microdilution assay; type: functional; settings: MTCC 3160, 24 h
How it was run: (§3)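 MIC was determined by microplate dilution (microdilution) in Müller–Hinton broth, with ciprofloxacin as the reference drug.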

[10] = tested on: Bacillus subtilis; assay: Antimicrobial activity against Bacillus subtilis MTCC 121 after 24 hrs by broth microdilution assay; type: functional; settings: MTCC 121, 24 h; how it was run: as §3
[11] = tested on: Pseudomonas aeruginosa; assay: Antimicrobial activity against Pseudomonas aeruginosa MTCC 741 after 24 hrs by broth microdilution assay; type: functional; settings: MTCC 741, 24 h; how it was run: as §3
[12] = tested on: Escherichia coli; assay: Antimicrobial activity against Escherichia coli MTCC 51 after 24 hrs by broth microdilution assay; type: functional; settings: MTCC 51, 24 h; how it was run: as §3
[13] = organism: Rattus norvegicus; assay: animal or person; settings: Wistar albino, po, read-out: INH
[14] = organism: Rattus norvegicus; assay: animal or person; settings: Wistar albino, po, read-out: INH; remark: listed apart in the source
[15] = organism: Rattus norvegicus; assay: animal or person; settings: Wistar albino, po, read-out: INH; remark: listed apart in the source
[16] = organism: Rattus norvegicus; assay: animal or person; settings: Wistar albino, po, read-out: INH; remark: listed apart in the source

Row | Structure (SMILES) | MIC [9] [µg/mL] | MIC [10] [µg/mL] | MIC [11] [µg/mL] | MIC [12] [µg/mL] | inhibition in vivo at 50 mg/kg [1] [%] | inhibition in vivo at 50 mg/kg [2] [%] | inhibition in vivo at 50 mg/kg [3] [%] | inhibition in vivo at 50 mg/kg [4] [%] | zone of inhibition at 4000 µg/mL [5] [mm] | zone of inhibition at 4000 µg/mL [6] [mm] | zone of inhibition at 4000 µg/mL [7] [mm] | zone of inhibition at 4000 µg/mL [8] [mm] | inhibition in vivo at 4 mg/kg [13] [%] | inhibition in vivo at 4 mg/kg [14] [%] | inhibition in vivo at 4 mg/kg [15] [%] | inhibition in vivo at 4 mg/kg [16] [%]
1 | NS(=O)(=O)c1ccc(N2N=C(c3ccc(Br)cc3)CC2c2cn(-c3ccccc3)nc2-c2ccccc2)cc1 (stereo not drawn) | 32 (≈ 53.5 µM) | 64 (≈ 107 µM) | 128 (≈ 214 µM) | 64 (≈ 107 µM) | 7 | 23 | 22 | 23 | 17 | 11.3 | 9.66 | 11.7 |  |  |  | 
2 | Cc1ccc(-c2nn(-c3ccccc3)cc2C2CC(c3ccc(F)cc3)=NN2c2ccc(S(N)(=O)=O)cc2)cc1 (stereo not drawn) | 32 (≈ 58 µM) | 32 (≈ 58 µM) | 64 (≈ 116 µM) | 64 (≈ 116 µM) | 30 | 43 | 34 | 32 | 16.7 | 16.3 | 11 | 11.7 |  |  |  | 
3 | Cc1ccc(C2=NN(c3ccc(S(N)(=O)=O)cc3)C(c3cn(-c4ccccc4)nc3-c3ccc(C)cc3)C2)cc1 (stereo not drawn) | 32 (≈ 58.4 µM) | 64 (≈ 117 µM) | 128 (≈ 234 µM) | 64 (≈ 117 µM) | 18 | 19 | 16 | 9 | 16.7 | 10.7 | 9.33 | 10.7 |  |  |  | 
4 | NS(=O)(=O)c1ccc(N2N=C(c3ccc(F)cc3)CC2c2cn(-c3ccccc3)nc2-c2ccc(Br)cc2)cc1 (stereo not drawn) | 64 (≈ 104 µM) | 64 (≈ 104 µM) | 128 (≈ 208 µM) | 128 (≈ 208 µM) | 13 | 26 | 17 | 15 | 10 | 11 | 9.33 | 9.33 |  |  |  | 
5 | NS(=O)(=O)c1ccc(N2N=C(c3ccc(F)cc3)CC2c2cn(-c3ccccc3)nc2-c2ccc(F)cc2)cc1 (stereo not drawn) | 16 (≈ 28.8 µM) | 16 (≈ 28.8 µM) | 32 (≈ 57.6 µM) | 32 (≈ 57.6 µM) | 18 | 8 | 16 | 9 | 21 | 10.7 | 19.3 | 10.7 |  |  |  | 
6 | Cc1ccc(C2=NN(c3ccc(S(N)(=O)=O)cc3)C(c3cn(-c4ccccc4)nc3-c3ccccc3)C2)cc1 (stereo not drawn) | 32 (≈ 60 µM) | 32 (≈ 60 µM) | 64 (≈ 120 µM) | 64 (≈ 120 µM) | 5 | 17 | 27 | 26 | 16.3 | 17 | 11.7 | 11.7 |  |  |  | 
7 | NS(=O)(=O)c1ccc(N2N=C(c3ccccc3)CC2c2cn(-c3ccccc3)nc2-c2ccccc2)cc1 (stereo not drawn) | 32 (≈ 61.6 µM) | 32 (≈ 61.6 µM) | 64 (≈ 123 µM) | 64 (≈ 123 µM) | 5 | 4 | 10 | 1 | 17.7 | 18.7 | 10.7 | 11.7 |  |  |  | 
8 | O=C(O)c1cn(C2CC2)c2cc(N3CCNCC3)c(F)cc2c1=O [CIPROFLOXACIN] | 2 (≈ 6.04 µM) | 2 (≈ 6.04 µM) | 4 (≈ 12.1 µM) |  |  |  |  |  | 32.6 | 29.2 | 28 | 28.6 |  |  |  | 
9 | CS(=O)(=O)Nc1ccc([N+](=O)[O-])cc1Oc1ccccc1 [NIMESULIDE] |  |  |  |  |  |  |  |  |  |  |  |  | 37 | 43 | 45 | 36

More lines, main results first:

Row | MIC [9] [µg/mL] | MIC [10] [µg/mL] | MIC [11] [µg/mL] | MIC [12] [µg/mL] | Structure (SMILES) | inhibition in vivo at 50 mg/kg [1] [%] | inhibition in vivo at 50 mg/kg [2] [%] | inhibition in vivo at 50 mg/kg [3] [%] | inhibition in vivo at 50 mg/kg [4] [%] | zone of inhibition at 4000 µg/mL [5] [mm] | zone of inhibition at 4000 µg/mL [6] [mm] | zone of inhibition at 4000 µg/mL [7] [mm] | zone of inhibition at 4000 µg/mL [8] [mm] | inhibition in vivo at 4 mg/kg [13] [%] | inhibition in vivo at 4 mg/kg [14] [%] | inhibition in vivo at 4 mg/kg [15] [%] | inhibition in vivo at 4 mg/kg [16] [%]
10 | 16 (≈ 29.8 µM) | 16 (≈ 29.8 µM) | 32 (≈ 59.5 µM) | 32 (≈ 59.5 µM) | NS(=O)(=O)c1ccc(N2N=C(c3ccccc3)CC2c2cn(-c3ccccc3)nc2-c2ccc(F)cc2)cc1 (stereo not drawn) | 18 | 14 | 22 | 23 | 23.3 | 11.7 | 17.3 | 17.3 |  |  |  | 
11 | 32 (≈ 60 µM) | 64 (≈ 120 µM) | 128 (≈ 240 µM) | 64 (≈ 120 µM) | Cc1ccc(-c2nn(-c3ccccc3)cc2C2CC(c3ccccc3)=NN2c2ccc(S(N)(=O)=O)cc2)cc1 (stereo not drawn) | 18 | 14 | 22 | 16 | 16 | 11 | 9.33 | 11.7 |  |  |  | 
12 | 8 (≈ 13.4 µM) | 8 (≈ 13.4 µM) | 32 (≈ 53.5 µM) | 32 (≈ 53.5 µM) | NS(=O)(=O)c1ccc(N2N=C(c3ccccc3)CC2c2cn(-c3ccccc3)nc2-c2ccc(Br)cc2)cc1 (stereo not drawn) | 16 | 26 | 38 | 32 | 24 | 23.7 | 17.3 | 17.3 |  |  |  | 
13 | 8 (≈ 14.9 µM) | 8 (≈ 14.9 µM) | 32 (≈ 59.5 µM) | 16 (≈ 29.8 µM) | NS(=O)(=O)c1ccc(N2N=C(c3ccc(F)cc3)CC2c2cn(-c3ccccc3)nc2-c2ccccc2)cc1 (stereo not drawn) | 22 | 25 | 23 | 15 | 23.7 | 23.3 | 17.7 | 21.7 |  |  |  | 
